Measurements taken from publication PMC10441415 (bioRxiv, 2023).
“And” between values parts separate entries of the source, which are not always exact repeats. Identical values can stand only once.

Tests used:
[1] = tested on: Mtb-infected U937 cells; settings: cited from earlier work
[2] = tested on: Mtb H37Rv; parameters: species or system Mycobacterium tuberculosis; settings: in vivo
[3] = chronic treatment, wild-type mice; cited from earlier work
[4] = tested on: Mtb; settings: C57BL/6 mice, chronic phase of infection; cited from earlier work
[5] = Single-dose plasma pharmacokinetics, intraperitoneal; assay type: in vivo, BALB/c mice; settings: single IP dose, sampling up to 24 hours
How it was run: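 Female BALB/c mice, 9–11 weeks old, each received one intraperitoneal dose (5 or 10 mg/kg) of the test compound, a tin metalloporphyrin HO-1 inhibitor, in sodium phosphate buffer (pH 7.4 – 7.8). Blood was drawn from three mice per time point at 0.25, 0.5, 1, 2, 4, 8 and 24 h. Plasma was assayed by LC-MS/MS. t1/2, tmax, Cmax, AUClast and AUCInf came from noncompartmental analysis.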

[6] = tested on: naive CD4+ and CD8+ T cells; settings: via interactions with CD14+ monocytes in vitro; cited from earlier work
[7] = mouse, in vivo, ip
[8] = tested on: Nos2, Ifn-γ, Tnf-α, Cd38, Egr2; parameters: species or system BALB/c mice; settings: mouse, in vivo
[9] = tested on: lung inflammation of Mtb-infected mice; parameters: species or system BALB/c mice; settings: mouse, in vivo
[10] = tested on: Mtb H37Rv; parameters: species or system Mycobacterium tuberculosis; settings: in vivo; remark: listed apart in the source
[11] = tested on: human peripheral blood mononuclear cells; settings: cited from earlier work
[12] = tested on: lung inflammation of Mtb-infected mice; parameters: species or system BALB/c mice; settings: mouse, in vivo; remark: listed apart in the source

Compound	Secretion of proinflammatory cytokines, including TNF-α [1]	Additive effect on lung CFU when co-administered with SPaO [2]	Enhancement of the bactericidal activity of RHZ [2]	Mean lung log10 CFU count (±SD) at W2 [2] [log10 CFU]	Mean lung log10 CFU count (±SD) at W4 [2] [log10 CFU]	Mean lung log10 CFU count (±SD) at W6 [2] [log10 CFU]	Reduction of mean lung bacillary burden relative to vehicle control [2] [log10 CFU]	Reduction of mean lung bacterial burden relative to vehicle control [2]	Tubulointerstitial inflammation and fibrosis [3]	Lung bacillary burden [4]	Last time point with detectable blood concentrations [5] [h]	Activation, proliferation, and maturation of naive CD4+ and CD8+ T cells [6]	Tolerability [7]	Cd38 expression in lung compared to any other treatment group [8]	Tnf-α expression in lung relative to vehicle [8]	Gross or histological lung pathology [9]	Lung bacillary burdens relative to the SPaO regimen [10]	Microbiological relapse rates [10]	Expression of pro-inflammatory cytokines [11]	Lung/body weight ratio versus SPaO control regimen [12]
C=Cc1c2[n-]c(c1C)/C=c1\[n-]/c(c(C)c1C=C)=C\c1[n-]c(c(CCC(=O)O)c1C)C=c1[n-]/c(c(C)c1CCC(=O)O)=C\2.[Sn+4] [SnPP, tin-protoporphyrin IX]	reduced the secretion of proinflammatory cytokines	neither SnPP nor SnMP adjunctive therapy showed an additive effect	did not significantly enhance	5.52 ± 0.29	5.30 ± 0.30	5.30 ± 0.19	0.88	1.2 log10 CFU and 1.1 log10 CFU	can induce tubulointerstitial inflammation and fibrosis	reduced the lung bacillary burden alone	8									
CCC1=C(C)c2cc3[n-]c(cc4[n-]c(cc5nc(cc1n2)C(C)=C5CC)c(C)c4CCC(=O)O)c(CCC(=O)O)c3C.[Cl-].[Cl-].[Sn+4] [SnMP, stannsoporfin]		neither SnPP nor SnMP adjunctive therapy showed an additive effect	did not significantly enhance	5.73 ± 0.22	5.36 ± 0.31	5.98 ± 0.06	0.67				8	induce the activation, proliferation, and maturation	well tolerated	significantly higher expression	reduced expression	did not significantly alter	did not significantly alter	did not reduce microbiological relapse rates	induces the expression of pro-inflammatory cytokines	did not differ statistically
